Screens from PubChem.
Hsp70 act = transcriptional activators of Hsp70 | HeLa Hsp70 promoter luciferase reporter, luminescence; scaled: vehicle 0, proteasome-inhibitor control 100% | activation, % at 10 µM | 200,000 tested, 0.04% active;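 active means activation above the mean across all tested compounds plus 3 SD, cutoff set per campaign, cut at about 5.5% in these data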;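 further: 100% = MG132 at 30 µM as the positive control and 0% = DMSO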
Lmaj promast = Leishmania major promastigote growth inhibition | Leishmania major promastigotes, resazurin fluorescence viability | inhibition, % at 10 µM | 200,000 tested, 9% active; in the data active means inhibition above about 50%;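 further: promastigotes grown with compound for 44 hours at 28 °C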
HSF-1 act = increases HSF-1 driven luciferase reporter signal. NIH3T3-HGL HSF-1 luciferase reporter, MG132, 8 h; 100% = twice DMSO control signal. activation, % at 9 µM. 300,000 tested, 1.7% active;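 active means mean replicate activation of at least 50% with a set share of replicates each reaching 50%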;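 further: 0% = median of the neutral control wells and 100% = twice that signal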
HSF1 inh = HSF1 inhibition. NIH3T3-HGL HSE-luciferase, MG132-induced, luminescence 8 h; stronger effect = lower value. activity change, negative = inhibition, % at 7.5 µM (by protocol). 300,000 tested, 0.77% active. AID 2098;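 active means more than half of replicate wells show activity change below -50%, luminescence cut by over half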;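 further: luciferase reports HSF-1 transcriptional activity via heat shock element; 0% = median of DMSO wells and -100% = zero luminescence signal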
T cruzi inh = blocks replication of Trypanosoma cruzi. T. cruzi beta-gal in NIH3T3, luminescence, 90 h. inhibition, % (no concentration beside the values). 300,000 tested, 1.4% active. AID 1885;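 active means mean inhibition across valid replicates above about 55%, limit read from the data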;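 further: signal also drops with host cell toxicity which is not excluded here; 0% = plate median of DMSO wells and 100% = zero luminescence signal; higher percent means less beta-gal luminescence so fewer parasites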
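System: mouse NIH/3T3 fibroblasts infected with β-gal-expressing T. cruzi Tulahuen C4 / Input: NIH/3T3 cells, 5,000 per well / Buffer or medium: Low-serum DMEM with 2% FBS / Probe or stimulus: 5000 reporter trypomastigotes per well / Schedule: ≥90 h infection period, 3 h prior cell attachment / Measured by: GalScreen luminescence, 60 min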
Numbers without * were called inactive; u = inconclusive; x = not tested or not shown. The full list was thinned out, with hits kept by preference.

SMILES	Hsp70 act	Lmaj promast	HSF-1 act	HSF1 inh	T cruzi inh
CN(C)c1ncc(S(=O)(=O)c2ccc(Cl)cc2)c(-c2ccccc2)n1	0.2	-4.2	28.4	1.9	15.3
COc1ccc(OC)c2sc(N(CCN(C)C)C(=O)c3ccc4ccccc4c3)nc12	x	x	14.7	5.6	5.2
COc1ccc(C(CNC(=O)C(CCSC)NC(=O)c2ccccc2OC)N2CCCCC2)cc1 (centres undefined)	x	x	8.9	0.7	22.9
COc1cc2nc(N(C)C)nc(N)c2cc1OC	-0.1	99.9*	4.0	-7.9	62.8*
O=CN1CCN(c2c([N+](=O)[O-])c(=O)oc3ccccc23)CC1	x	x	-0.5	-2.5	-11.1
CCOC(=O)c1cc[nH]c1CC(=O)NC	x	x	-0.7	3.4	-5.2
CN(Cc1ccc(-n2cccn2)cc1)Cc1nc(-c2cnccn2)no1	0.1	-0.9	23.9	-4.2	-15.0
CC(C)(C)NC(=O)COC(=O)c1ccc(Cl)nc1	0.3	-6.5	-4.8	-3.1	3.5
Cn1c(=NC(=O)COc2ccccc2)sc2ccccc21	0.7	-3.2	u	22.4	9.3
OCCC1CN(CCCn2cccn2)CCN1Cc1ccccc1 (centres undefined)	0.0	-3.9	-3.6	0.8	-5.3
CN(C)CCNc1oc(COc2ccc(-c3ccccc3)cc2)nc1C#N	-0.1	66.0*	18.9	-0.9	24.4
c1ccc(-c2ccc(-c3nc(-c4ccccn4)no3)cc2)cc1	-0.8	-3.6	-89.0	-87.7*	8.3
C[C@H](NC(=O)N1CCn2c1nc1ccccc12)C(=O)NCCc1ccccc1	x	x	-12.2	-0.3	-7.9
O=C(N/N=C/c1ccc([N+](=O)[O-])o1)c1cn2ccc3ccccc3c2n1	x	x	15.0	6.0	49.0
Cc1cc(C)n(CC(=O)Nc2ccc3c(c2)OCO3)c(=O)c1C#N	x	x	-7.3	-0.7	-2.1
CCOC(=O)c1ccc(NC(=O)CN2CCN(c3ccccc3)CC2)cc1	0.4	92.4*	-3.3	-3.9	-12.8
COCCCn1c(SCc2ccccc2)nc2cc(OC)c(OC)cc2c1=N	0.0	64.2*	11.5	-6.8	56.3*
COc1ccc(OC)c(/C=N/NC(=O)c2ccc(N(C)S(=O)(=O)c3ccccc3)cc2)c1	-0.3	99.3*	29.6	0.1	-7.4
O=C(/C=C/c1ccc(O)c([N+](=O)[O-])c1)c1ccc2ccccc2c1	x	x	18.3	3.3	5.0
COc1ccc(OC)c(S(=O)(=O)NCc2csc(-c3ccccc3)n2)c1	-0.1	78.1*	-17.4	3.7	-9.0
COc1ccc(-c2cc(C)no2)cc1S(=O)(=O)N1CCN(c2ccccc2F)CC1	x	x	-16.7	2.8	13.4
Cc1c(C(=O)OCC(=O)NCc2ccc3c(c2)OCO3)cccc1[N+](=O)[O-]	-0.2	-9.7	59.5*	15.5	-10.0
COc1ccc(C2c3c(-c4ccccc4O)n[nH]c3C(=O)N2Cc2ccco2)cc1OC (centres undefined)	x	x	-14.3	-1.3	6.1
CC(C)Cn1[nH]c2c3c(ccc2c1=O)C(=O)c1ccccc1C3=O	-0.1	90.1*	7.5	1.5	-2.0
O=C(NC(=S)NC1C2CC3CC(C2)CC1C3)C12CC3CC(CC(C3)C1)C2 (centres undefined)	-0.4	51.2*	-2.9	-1.2	30.0
SMILES	Hsp70 act	Lmaj promast	HSF-1 act	HSF1 inh	T cruzi inh
O=C1/C(=C/c2ccccc2[N+](=O)[O-])COc2ccccc21	2.2	99.6*	140.6*	109.6	5.3
O=C(CN1C(=O)CCC1=O)Nc1nc2c(F)cc(F)cc2s1	0.3	-7.9	-15.6	-1.6	-17.1
Cc1ccc(C)c(N2CCN(C(=O)c3ccc(NS(=O)(=O)c4c(C)noc4C)cc3)CC2)c1	-0.1	92.6*	13.7	4.5	16.2
CCN(CC)S(=O)(=O)c1ccc(C)c(NC(=S)N2CCN(C/C=C/c3ccccc3)CC2)c1	0.0	60.2*	-5.6	-1.0	35.7
CC(C)Oc1ccccc1/C=N/NC(=O)c1ccc(F)cc1	0.0	-1.4	26.3	6.1	-8.9
CN1CCN(CC(O)COCCOc2ccc(Br)cc2)CC1 (centres undefined)	-0.1	-8.3	26.2	-0.4	58.9*
O=C(Nc1nc(-c2ccccn2)cs1)C1CC(=O)N(c2ccc3c(c2)OCCO3)C1 (centres undefined)	-0.6	100.1*	34.5	-0.1	-17.0
COc1ccc(C2C3=C(Nc4ncnn42)c2ccccc2CC3)cc1OC (centres undefined)	0.2	2.9	-4.6	0.3	-10.1
